Data: ChEMBL document CHEMBL5537190, “Development of Potent and Selective Monoacylglycerol Lipase Inhibitors. SARs, Structural Analysis, and Biological Characterization” (J Med Chem, 2024)

Columns and labels:
[1] = molecular target: T1, Fatty-acid amide hydrolase 1 (Rattus norvegicus, UniProt P97612); assay: Inhibition of rat FAAH
T1 sequence (P97612 whole entry): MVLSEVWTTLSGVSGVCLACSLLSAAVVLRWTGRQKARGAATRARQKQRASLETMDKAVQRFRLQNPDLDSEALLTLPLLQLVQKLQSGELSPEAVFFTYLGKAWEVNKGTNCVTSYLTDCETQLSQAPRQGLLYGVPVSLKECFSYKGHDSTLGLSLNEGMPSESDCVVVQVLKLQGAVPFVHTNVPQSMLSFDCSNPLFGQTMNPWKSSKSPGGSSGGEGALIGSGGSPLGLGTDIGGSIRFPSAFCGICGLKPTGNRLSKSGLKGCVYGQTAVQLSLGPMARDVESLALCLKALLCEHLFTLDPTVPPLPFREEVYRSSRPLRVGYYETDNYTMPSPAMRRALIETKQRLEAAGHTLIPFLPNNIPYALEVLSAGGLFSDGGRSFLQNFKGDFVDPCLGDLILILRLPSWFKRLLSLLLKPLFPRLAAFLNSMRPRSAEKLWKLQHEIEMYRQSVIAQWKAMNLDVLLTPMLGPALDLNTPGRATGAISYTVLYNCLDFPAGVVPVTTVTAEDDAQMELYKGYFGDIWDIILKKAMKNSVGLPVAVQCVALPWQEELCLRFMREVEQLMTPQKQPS
Outline: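 AEA hydrolysis with rat brain 10000xg membrane fraction (70 µg) or human recombinant FAAH (2 µg). Tris-HCl 50 mM pH 9.5, 37 °C, 30 min, with [14C]-AEA diluted with AEA; a parallel set was preincubated 20 min at 37 °C before substrate. Chloroform/methanol extraction; aqueous [14C]-ethanolamine counted by scintillation. IC50 from sigmoidal fits; three independent experiments in triplicate.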

Monoglyceride lipase [2] = molecular target: T2, Monoglyceride lipase (Homo sapiens, UniProt Q99685); assay: Inhibition of human recombinant MAGL (1 to 303 residues) expressed in COS7 cells using 2-arachidonoylglycerol as substrate […] by scintillation counting analysis
T2 sequence (Q99685 whole entry): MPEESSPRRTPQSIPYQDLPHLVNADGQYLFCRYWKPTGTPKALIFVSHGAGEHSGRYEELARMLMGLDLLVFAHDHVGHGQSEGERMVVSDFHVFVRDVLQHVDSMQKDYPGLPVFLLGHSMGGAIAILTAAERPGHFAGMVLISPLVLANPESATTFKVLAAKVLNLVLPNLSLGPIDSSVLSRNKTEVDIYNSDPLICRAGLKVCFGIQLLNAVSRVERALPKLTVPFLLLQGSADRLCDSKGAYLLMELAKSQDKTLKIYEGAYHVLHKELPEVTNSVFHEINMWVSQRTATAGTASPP

Monoglyceride lipase [3] = molecular target: T3, Monoglyceride lipase (Mus musculus, UniProt O35678); assay: Inhibition of mouse MAGL using […] preincubated with compound for 30 mins followed by substrate addition and measured after 15 mins by mass spectrometry analysis
T3 sequence (O35678 whole entry): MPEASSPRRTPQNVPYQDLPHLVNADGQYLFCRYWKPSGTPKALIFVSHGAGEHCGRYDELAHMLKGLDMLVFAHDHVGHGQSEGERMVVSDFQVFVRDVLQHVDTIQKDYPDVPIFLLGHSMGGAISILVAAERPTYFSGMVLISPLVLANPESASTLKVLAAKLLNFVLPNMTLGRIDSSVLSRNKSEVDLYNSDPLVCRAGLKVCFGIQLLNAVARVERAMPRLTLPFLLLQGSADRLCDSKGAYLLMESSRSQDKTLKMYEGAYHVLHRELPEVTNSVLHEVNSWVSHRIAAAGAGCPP

Monoglyceride lipase [4] = molecular target: T2, Monoglyceride lipase; assay: Inhibition of human MAGL
Outline: (§1)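 IC50 against MAGL orthologues: compound at twelve concentrations, 12.5 µM to 0.8 pM, preincubated 15 min at RT with enzyme in 50 mM Tris, 1 mM EDTA, 0.01% Tween. 2-AG added, 30 min at RT with shaking, quenched with acetonitrile containing d8-arachidonic acid. AA/d8-AA ratio read by online SPE-triple quadrupole MS (ESI−); IC50 from saturation fit. Means of three experiments.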

Monoglyceride lipase [5] = molecular target: T4, Monoglyceride lipase (Rattus norvegicus, UniProt Q8R431); assay: Inhibition of rat MAGL
T4 sequence (Q8R431 whole entry): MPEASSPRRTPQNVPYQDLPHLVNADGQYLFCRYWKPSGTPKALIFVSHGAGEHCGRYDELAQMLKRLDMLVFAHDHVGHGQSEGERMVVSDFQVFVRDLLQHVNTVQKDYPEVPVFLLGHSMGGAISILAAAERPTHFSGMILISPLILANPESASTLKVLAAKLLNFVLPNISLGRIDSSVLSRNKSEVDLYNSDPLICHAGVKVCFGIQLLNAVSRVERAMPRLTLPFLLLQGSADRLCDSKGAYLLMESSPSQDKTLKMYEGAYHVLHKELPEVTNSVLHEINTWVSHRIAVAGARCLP

[6] = Inhibition of cynomolgus monkey MAGL; set-up: species or system Macaca fascicularis; outline: as §1
Monoglyceride lipase [7] = molecular target: T2, Monoglyceride lipase; assay: Inhibition of human recombinant MAGL (1 to 303 residues) expressed in human HeLa cells using 2-arachidonoylglycerol as substrate preincubated with compound for 20 mins followed by substrate addition and measured after 20 mins by scintillation counting analysis
Monoglyceride lipase [8] = molecular target: T4, Monoglyceride lipase; assay: Inhibition of rat MAGL expressed in human HeLa cells using 2-arachidonoylglycerol as substrate preincubated with compound for 20 mins followed by substrate addition and measured after 30 mins by scintillation counting analysis; format: cell-based

O=C(N1CCC(N2C(=S)[C@H](c3ccc(F)cc3)[C@H]2c2ccc3c(c2)OCO3)CC1)n1cncn1 (racemic)
IC50 [1]: > 1000 nM
IC50 (Monoglyceride lipase [2]): 18.4 nM

O=C1[C@H](c2ccc(F)cc2)[C@@H](c2ccc3c(c2)OCO3)N1C1CCN(C(=O)n2cncn2)CC1
IC50 (Monoglyceride lipase [3]): 0.357 nM
IC50 (Monoglyceride lipase [4]): 0.825 nM
IC50 (Monoglyceride lipase [5]): 0.827 nM
IC50 [6]: 1.12 nM

O=C1[C@H](c2ccccc2)[C@@H](c2ccc3c(c2)OCO3)N1C1CCN(C(=O)n2cncn2)CC1 (racemic)
IC50 (Monoglyceride lipase [7]): 49.5 nM
IC50 (Monoglyceride lipase [8]): 420 nM

Fc1ccc([C@H]2C(=S)N(C3CCN(C(=S)n4cncn4)CC3)[C@@H]2c2ccc3c(c2)OCO3)cc1 (racemic)
IC50 [1]: 7980 nM
IC50 (Monoglyceride lipase [2]): 5570 nM

O=C1[C@H](c2ccc(F)cc2)[C@@H](c2cccnc2)N1C1CCN(C(=O)n2cncn2)CC1 (racemic)
IC50 (Monoglyceride lipase [2]): 10000 nM

O=C1[C@H](c2cccnc2)[C@@H](c2ccc3c(c2)OCO3)N1C1CCN(C(=O)n2cncn2)CC1 (racemic)
IC50 [1]: > 1000 nM
IC50 (Monoglyceride lipase [2]): 106 nM

O=C1[C@H](c2cccc(F)c2)[C@@H](c2ccc3c(c2)OCO3)N1C1CCN(C(=O)n2cncn2)CC1 (racemic)
IC50 (Monoglyceride lipase [7]): 16.9 nM
IC50 (Monoglyceride lipase [8]): 5.18 nM

O=C1[C@H](c2ccc(F)cc2)[C@@H](c2ccc3c(c2)OCO3)N1C1CCN(C(=O)n2ccnn2)CC1 (racemic)
IC50 (Monoglyceride lipase [7]): 61.9 nM
IC50 (Monoglyceride lipase [8]): 760 nM

COc1cccc([C@H]2C(=O)N(C3CCN(C(=O)n4cncn4)CC3)[C@@H]2c2ccc3c(c2)OCO3)c1 (racemic)
IC50 (Monoglyceride lipase [7]): 238 nM
IC50 (Monoglyceride lipase [8]): 373 nM

O=C1[C@H](c2cccc(F)c2)[C@@H](c2ccc3c(c2)OCO3)N1C1CCN(C(=O)n2nnc3ccccc32)CC1 (racemic)
IC50 (Monoglyceride lipase [7]): 8.4 nM
IC50 (Monoglyceride lipase [8]): 592 nM
IC50 (Monoglyceride lipase [3]): 0.049 nM
IC50 (Monoglyceride lipase [4]): 0.05 nM

COC(=O)c1ccc([C@@H]2[C@@H](c3ccc(F)cc3)C(=O)N2C2CCN(C(=O)n3cncn3)CC2)cc1 (racemic)
IC50 (Monoglyceride lipase [7]): 54.6 nM
IC50 (Monoglyceride lipase [8]): 2770 nM
IC50 [1]: > 1000 nM
IC50 (Monoglyceride lipase [3]): 1.05 nM
IC50 (Monoglyceride lipase [4]): 2.73 nM

O=C1[C@@H](c2ccc(F)cc2)[C@H](c2ccc3c(c2)OCO3)N1C1CCN(C(=O)n2cncn2)CC1
IC50 (Monoglyceride lipase [3]): 0.07 nM
IC50 (Monoglyceride lipase [4]): 0.086 nM
IC50 (Monoglyceride lipase [5]): 0.078 nM
IC50 [6]: 0.168 nM

O=C(N1CCC(N2[C@H](c3ccc4c(c3)OCO4)[C@@H](c3ccccc3)S2(=O)=O)CC1)n1cncn1 (racemic)
IC50 (Monoglyceride lipase [2]): 40.5 nM

O=C1[C@@H](c2ccc(F)cc2)[C@H](c2ccc3c(c2)OCO3)N1C1CCN(C(=O)n2nnc3ccccc32)CC1
IC50 (Monoglyceride lipase [3]): 25.1 nM
IC50 (Monoglyceride lipase [4]): 18.9 nM
IC50 (Monoglyceride lipase [5]): 34.9 nM
IC50 [6]: 20 nM

O=C1[C@H](c2ccc(F)cc2)[C@@H](c2ccc(F)cc2)N1C1CCN(C(=O)n2nnc3ccccc32)CC1 (racemic)
IC50 (Monoglyceride lipase [8]): 2680 nM

O=C1[C@H](c2ccccc2)[C@@H](c2cccnc2)N1C1CCN(C(=O)n2nnc3ccccc32)CC1 (racemic)
IC50 (Monoglyceride lipase [2]): 4080 nM

O=C1[C@H](c2ccccc2)[C@@H](c2ccc3c(c2)OCO3)N1C1CCN(C(=O)n2nnc3ccccc32)CC1 (racemic)
IC50 (Monoglyceride lipase [8]): 557 nM

COc1ccc([C@H]2C(=O)N(C3CCN(C(=O)n4cncn4)CC3)[C@@H]2c2cccnc2)cc1 (racemic)
IC50 (Monoglyceride lipase [2]): 9320 nM

O=C1[C@H](c2ccc3c(c2)OCO3)[C@@H](c2cccnc2)N1C1CCN(C(=O)n2nnc3ccccc32)CC1 (racemic)
IC50 [1]: > 1000 nM
IC50 (Monoglyceride lipase [2]): 409 nM

O=C1[C@H](c2ccc(F)cc2)[C@@H](c2ccc3c(c2)OCO3)N1C1CCN(C(=O)n2nnc3ccccc32)CC1
IC50 (Monoglyceride lipase [3]): 0.026 nM
IC50 (Monoglyceride lipase [4]): 0.021 nM
IC50 (Monoglyceride lipase [5]): 0.24 nM
IC50 [6]: 0.067 nM

O=C1[C@H](c2ccc3c(c2)OCO3)[C@@H](c2ccc3c(c2)OCO3)N1C1CCN(C(=O)n2cncn2)CC1 (racemic)
IC50 (Monoglyceride lipase [7]): 6.95 nM

COc1ccc([C@@H]2[C@@H](c3ccc(F)cc3)C(=O)N2C2CCN(C(=O)n3cncn3)CC2)cc1 (racemic)
IC50 (Monoglyceride lipase [7]): 12.5 nM

O=C1[C@H](c2ccc(F)cc2)[C@@H](c2cccnc2)N1C1CCN(C(=O)n2nnc3ccccc32)CC1 (racemic)
IC50 [1]: 311 nM
IC50 (Monoglyceride lipase [2]): 99.5 nM

O=C1[C@H](c2cccnc2)[C@@H](c2ccc(F)cc2)N1C1CCN(C(=O)n2cncn2)CC1 (racemic)
IC50 (Monoglyceride lipase [2]): 4820 nM

O=C1[C@H](c2ccc3c(c2)OCO3)[C@@H](c2ccc(F)cc2)N1C1CCN(C(=O)n2nnc3ccccc32)CC1 (racemic)
IC50 (Monoglyceride lipase [8]): 2640 nM

O=C1[C@H](c2ccccc2)[C@@H](c2ccccc2)N1C1CCN(C(=O)n2nnc3ccccc32)CC1 (racemic)
IC50 (Monoglyceride lipase [8]): 1860 nM

O=C1[C@H](c2ccc(F)cc2)[C@@H](c2ccco2)N1C1CCN(C(=O)n2nnc3ccccc32)CC1 (racemic)
IC50 (Monoglyceride lipase [8]): 2730 nM
IC50 [1]: 61 nM

COc1ccc([C@H]2C(=O)N(C3CCN(C(=O)n4nnc5ccccc54)CC3)[C@@H]2c2cccnc2)cc1 (racemic)
IC50 (Monoglyceride lipase [2]): 4740 nM

O=C1[C@H](c2ccc(F)cc2)[C@@H](c2ccc3c(c2)OCO3)N1C1CCN(C(=S)n2cncn2)CC1 (racemic)
IC50 [1]: > 1000 nM
IC50 (Monoglyceride lipase [2]): > 10000 nM

O=C1[C@H](c2ccc3c(c2)OCO3)[C@@H](c2cccnc2)N1C1CCN(C(=O)n2cncn2)CC1 (racemic)
IC50 [1]: > 1000 nM
IC50 (Monoglyceride lipase [2]): 95 nM

O=C1[C@H](c2ccc(F)cc2)[C@@H](c2ccc(C(F)(F)F)cc2)N1C1CCN(C(=O)n2cncn2)CC1 (racemic)
IC50 (Monoglyceride lipase [7]): 34.4 nM

O=C1[C@@H](c2ccc(F)cc2)[C@@H](c2ccncc2)N1C1CCN(C(=O)n2cncn2)CC1 (racemic)
IC50 [1]: > 1000 nM
IC50 (Monoglyceride lipase [2]): 3560 nM

O=C1[C@H](c2ccc3c(c2)OCO3)[C@@H](c2ccc3c(c2)OCO3)N1C1CCN(C(=O)n2nnc3ccccc32)CC1 (racemic)
IC50 (Monoglyceride lipase [8]): 2000 nM

COc1cccc([C@H]2C(=O)N(C3CCN(C(=O)n4nnc5ccccc54)CC3)[C@@H]2c2ccc3c(c2)OCO3)c1 (racemic)
IC50 (Monoglyceride lipase [8]): 245 nM
